Assay results reported in ChEMBL document CHEMBL2177052, “Rapid and efficient synthesis of a novel series of substituted aminobenzosuberone derivatives as potent, selective, non-peptidic neutral aminopeptidase inhibitors” (Bioorg Med Chem, 2012).
pKi: −log10 of the molar value.

Experiments:
Cytosol aminopeptidase [1] = biological target: T1, Cytosol aminopeptidase (Bos taurus, UniProt P00727); experiment: Competitive inhibition of bovine LAPc using L-leucine-p-nitroanilide as substrate by spectrophotometric analysis
T1 sequence (P00727 whole entry): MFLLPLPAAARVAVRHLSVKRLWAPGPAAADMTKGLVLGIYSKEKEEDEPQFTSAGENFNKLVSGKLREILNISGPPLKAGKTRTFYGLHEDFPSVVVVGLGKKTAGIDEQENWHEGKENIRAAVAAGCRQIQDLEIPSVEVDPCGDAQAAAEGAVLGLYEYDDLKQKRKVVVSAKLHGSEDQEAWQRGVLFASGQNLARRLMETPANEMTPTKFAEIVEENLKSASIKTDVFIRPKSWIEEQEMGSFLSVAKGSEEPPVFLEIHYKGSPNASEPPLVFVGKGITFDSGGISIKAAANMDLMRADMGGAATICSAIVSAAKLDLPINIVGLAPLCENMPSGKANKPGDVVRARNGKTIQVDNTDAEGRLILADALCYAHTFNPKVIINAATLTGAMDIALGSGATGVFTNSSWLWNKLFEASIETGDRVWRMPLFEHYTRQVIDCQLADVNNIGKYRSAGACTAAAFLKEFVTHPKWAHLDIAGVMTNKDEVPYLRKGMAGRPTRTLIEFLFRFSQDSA
Outline: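 Cytosolic leucine aminopeptidase from bovine kidney, 20 Units per assay, in 0.1 M Tris–HCl pH 8.0 with 0.1 mM ZnCl2, 5 mM MnCl2 and 1 M KCl. Km for L-leucine-p-nitroanilide 2 mM. Reaction started by adding enzyme to 1 ml medium at 30 °C. p-Nitroanilide release followed continuously at 405 nm (ε = 10,800 M-1 cm-1) for initial velocities. Ki taken from Dixon plots.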

[2] = biological target: T2, Leukotriene A-4 hydrolase (Homo sapiens, UniProt P09960); experiment: Competitive inhibition of human recombinant LTA4H using alanine-p-nitroanilide as substrate by Dixon-plot analysis
T2 sequence (P09960 whole entry): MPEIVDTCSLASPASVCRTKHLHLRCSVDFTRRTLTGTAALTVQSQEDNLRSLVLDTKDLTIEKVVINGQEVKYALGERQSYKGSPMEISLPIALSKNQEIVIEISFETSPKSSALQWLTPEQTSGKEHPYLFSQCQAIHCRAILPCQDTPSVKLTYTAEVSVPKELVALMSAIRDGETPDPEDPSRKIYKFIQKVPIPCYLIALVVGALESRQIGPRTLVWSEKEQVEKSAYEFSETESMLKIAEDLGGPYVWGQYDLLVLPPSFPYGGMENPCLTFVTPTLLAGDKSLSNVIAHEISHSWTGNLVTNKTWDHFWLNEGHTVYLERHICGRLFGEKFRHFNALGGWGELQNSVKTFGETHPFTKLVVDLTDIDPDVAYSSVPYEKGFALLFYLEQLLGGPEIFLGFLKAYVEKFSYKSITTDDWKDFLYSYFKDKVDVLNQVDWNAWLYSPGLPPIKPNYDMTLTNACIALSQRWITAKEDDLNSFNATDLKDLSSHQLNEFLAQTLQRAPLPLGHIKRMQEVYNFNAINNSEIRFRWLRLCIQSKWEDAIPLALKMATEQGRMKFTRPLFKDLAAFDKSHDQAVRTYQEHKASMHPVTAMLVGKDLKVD
Outline: (§1)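 Human LTA4H, 5 µg per assay, in 10 mM Tris–HCl pH 7.5 with 0.1 mM KCl. Alanine-p-nitroanilide used as substrate (Km 2 mM). Enzyme added last to start the 1 ml reaction at 30 °C. Release of p-nitroanilide followed continuously at 405 nm for initial rates. Ki from Dixon plots assuming rapid-equilibrium kinetics.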

Aminopeptidase N [3] = biological target: T3, Aminopeptidase N (Sus scrofa, UniProt P15145); experiment: Competitive inhibition of pig APN using L-leucine-p-nitroanilide as substrate by Dixon-plot analysis
T3 sequence (P15145 whole entry): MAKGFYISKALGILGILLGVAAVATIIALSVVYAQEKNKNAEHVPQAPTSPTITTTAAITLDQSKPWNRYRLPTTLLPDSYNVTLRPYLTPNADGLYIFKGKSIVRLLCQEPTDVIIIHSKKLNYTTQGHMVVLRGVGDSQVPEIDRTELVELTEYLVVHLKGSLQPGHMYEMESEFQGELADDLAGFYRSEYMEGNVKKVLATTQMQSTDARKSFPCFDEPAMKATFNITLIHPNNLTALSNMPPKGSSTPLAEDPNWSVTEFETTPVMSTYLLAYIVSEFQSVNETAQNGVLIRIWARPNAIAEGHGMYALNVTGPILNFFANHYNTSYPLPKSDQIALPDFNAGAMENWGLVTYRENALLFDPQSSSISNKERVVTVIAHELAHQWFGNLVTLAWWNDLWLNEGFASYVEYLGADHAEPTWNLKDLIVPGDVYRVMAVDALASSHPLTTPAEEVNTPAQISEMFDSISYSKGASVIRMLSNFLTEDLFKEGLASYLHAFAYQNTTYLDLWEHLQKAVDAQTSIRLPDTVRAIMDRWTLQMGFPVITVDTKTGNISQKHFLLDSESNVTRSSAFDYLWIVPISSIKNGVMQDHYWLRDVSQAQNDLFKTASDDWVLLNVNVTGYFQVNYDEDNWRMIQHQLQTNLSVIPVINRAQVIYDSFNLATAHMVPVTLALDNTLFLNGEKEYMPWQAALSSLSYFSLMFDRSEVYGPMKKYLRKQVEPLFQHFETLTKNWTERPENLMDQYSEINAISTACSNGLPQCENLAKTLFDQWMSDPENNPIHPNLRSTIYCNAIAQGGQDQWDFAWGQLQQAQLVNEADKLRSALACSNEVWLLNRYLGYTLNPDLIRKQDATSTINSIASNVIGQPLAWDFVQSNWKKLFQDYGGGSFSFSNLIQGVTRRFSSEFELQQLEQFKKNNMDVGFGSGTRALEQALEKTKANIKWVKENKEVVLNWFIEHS

[4] = biological target: T2, Leukotriene A-4 hydrolase; experiment: Competitive inhibition of human recombinant LTA4H using alanine-p-nitroanilide as substrate by spectrophotometric analysis; outline: as §1
Aminopeptidase N [5] = biological target: Aminopeptidase N (Homo sapiens, UniProt P15144)
Chain of Aminopeptidase N (Homo sapiens, UniProt P15144) (P15144 whole entry): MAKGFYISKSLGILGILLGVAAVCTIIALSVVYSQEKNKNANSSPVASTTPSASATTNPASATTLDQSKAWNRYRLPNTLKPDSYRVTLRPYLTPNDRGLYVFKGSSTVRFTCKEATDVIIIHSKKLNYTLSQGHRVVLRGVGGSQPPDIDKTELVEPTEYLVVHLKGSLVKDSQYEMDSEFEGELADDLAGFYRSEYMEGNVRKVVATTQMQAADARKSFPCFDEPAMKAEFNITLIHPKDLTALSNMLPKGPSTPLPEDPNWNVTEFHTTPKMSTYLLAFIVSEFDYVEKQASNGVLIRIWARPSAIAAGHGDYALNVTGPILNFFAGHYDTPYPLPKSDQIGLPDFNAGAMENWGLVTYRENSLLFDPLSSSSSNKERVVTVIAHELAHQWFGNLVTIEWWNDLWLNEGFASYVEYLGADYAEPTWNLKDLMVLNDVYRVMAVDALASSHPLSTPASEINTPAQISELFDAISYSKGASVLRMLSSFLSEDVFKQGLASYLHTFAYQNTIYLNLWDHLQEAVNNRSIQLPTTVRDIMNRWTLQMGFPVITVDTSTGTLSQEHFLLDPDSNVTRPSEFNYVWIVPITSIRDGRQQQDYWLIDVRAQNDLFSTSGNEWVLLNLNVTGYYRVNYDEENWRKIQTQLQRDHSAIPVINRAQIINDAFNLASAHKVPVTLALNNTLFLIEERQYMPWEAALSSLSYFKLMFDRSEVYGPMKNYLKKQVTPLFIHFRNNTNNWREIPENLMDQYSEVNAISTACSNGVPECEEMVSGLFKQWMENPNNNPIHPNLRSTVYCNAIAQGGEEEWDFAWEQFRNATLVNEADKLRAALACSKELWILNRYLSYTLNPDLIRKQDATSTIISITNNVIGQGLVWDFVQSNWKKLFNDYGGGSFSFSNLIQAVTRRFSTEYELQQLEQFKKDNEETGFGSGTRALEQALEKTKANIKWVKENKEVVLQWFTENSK

Cytosol aminopeptidase [6] = biological target: T1, Cytosol aminopeptidase; experiment: Competitive inhibition of bovine LAPc using L-leucine-p-nitroanilide as substrate by Dixon-plot analysis
Aminopeptidase N [7] = biological target: T3, Aminopeptidase N; experiment: Competitive inhibition of pig APN using L-leucine-p-nitroanilide as substrate by spectrophotometric analysis
Outline: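 Porcine kidney aminopeptidase-N, 1 mUnit per assay, in 0.02 M Tris–HCl pH 7.5 at 30 °C. L-Leucine-p-nitroanilide substrate, Km 0.2 mM. Enzyme addition starts the reaction. Continuous 405 nm read of p-nitroanilide release. Ki from Dixon plots for rapid-equilibrium inhibitors. For slow-binding inhibitors, progress curves were run with 3 nM enzyme and substrate at Km, steady state reached after 1.5 h, and Ki taken from Morrison plots.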

Structure (SMILES): NC1Cc2ccccc2CC1=O (stereo not given)
- pKi (Cytosol aminopeptidase [1]): < 3.00

Structure (SMILES): N[C@H]1CCc2ccccc2/C(=C/c2ccccc2)C1=O
- pKi [2]: 3.42
- pKi (Aminopeptidase N [3]): 4.10

Structure (SMILES): N[C@H]1CCc2ccccc2CC1=O
- pKi [4]: < 3.00
- pKi (Cytosol aminopeptidase [1]): < 3.00
- pKi (Aminopeptidase N [3]): 6.00
- pKi (Aminopeptidase N [5]): 6.00

Structure (SMILES): N[C@H]1CCc2ccccc2[C@@H](Cc2ccccc2)C1=O (racemic)
- pKi [4]: < 4.00
- pKi (Cytosol aminopeptidase [1]): < 4.00
- pKi (Aminopeptidase N [3]): 4.89

Structure (SMILES): N[C@H]1CCc2ccccc2[C@@H](CCCc2ccccc2)C1=O (racemic)
- pKi [4]: < 4.00
- pKi (Cytosol aminopeptidase [1]): < 4.00
- pKi (Aminopeptidase N [3]): 4.92

Structure (SMILES): N[C@H]1CCc2ccccc2[C@H](F)C1=O (racemic)
- pKi [4]: < 3.00
- pKi (Cytosol aminopeptidase [1]): < 3.00
- pKi (Aminopeptidase N [3]): 6.52

Structure (SMILES): N[C@H]1CCc2ccccc2[C@H](SCc2ccccc2)C1=O (racemic)
- pKi [4]: < 4.00
- pKi (Cytosol aminopeptidase [6]): 4.40
- pKi (Aminopeptidase N [7]): 7.08

Structure (SMILES): N[C@H]1CCc2ccccc2[C@H](Sc2ccccc2)C1=O (racemic)
- pKi [4]: < 4.00
- pKi (Cytosol aminopeptidase [1]): < 4.00
- pKi (Aminopeptidase N [7]): 7.22

Structure (SMILES): N[C@H]1CCc2ccccc2[C@@H](Sc2ccccc2)C1=O (racemic)
- pKi [4]: < 4.00
- pKi (Cytosol aminopeptidase [1]): < 4.00
- pKi (Aminopeptidase N [7]): 7.22

Structure (SMILES): N[C@H]1CCc2ccccc2[C@H](CCc2ccccc2)C1=O (racemic)
- pKi [2]: 3.33
- pKi (Aminopeptidase N [3]): 4.06

Structure (SMILES): N[C@H]1CCc2ccccc2[C@@H](CCc2ccccc2)C1=O (racemic)
- pKi [4]: < 4.00
- pKi (Cytosol aminopeptidase [1]): < 4.00
- pKi (Aminopeptidase N [3]): 4.66
